Publication PMC8263925 (The Journal of General Physiology, 2021)
Substitutions are numbered along the chain they refer to.

What was measured:
Hv1 WT [1] = target: T1, Hv1 WT (Homo sapiens, UniProt Q96D96); type: cell-based
T1 sequence (Q96D96 1-273): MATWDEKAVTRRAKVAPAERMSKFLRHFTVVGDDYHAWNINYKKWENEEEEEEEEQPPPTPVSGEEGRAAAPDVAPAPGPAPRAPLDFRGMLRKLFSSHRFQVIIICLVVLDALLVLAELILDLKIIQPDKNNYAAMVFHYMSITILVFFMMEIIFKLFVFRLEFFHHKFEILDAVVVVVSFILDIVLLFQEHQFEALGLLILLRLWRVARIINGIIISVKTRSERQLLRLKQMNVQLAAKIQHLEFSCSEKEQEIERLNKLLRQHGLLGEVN
In short: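 WT channel in inside-out oocyte patches, symmetric pH 6.0, 22 ± 1°C. Holding −40 mV, depolarization to +120 mV; relative depolarization time td/(tr + td) of 0.1, 0.2, 0.3 or 0.5. 50 µM perfused into bath, then washed out. End-pulse current normalized. Decay fitted double-exponentially (τfast, τslow, weights, c∞); recovery fitted single-exponentially. n = 7, 7, 5, 8 per RDT; SEM.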

Hv1 F150A = target: T2, Hv1 F150A (Homo sapiens, UniProt Q96D96, F150A); assay: Inside-out patch time course of inhibition, mutant channel; type: cell-based; details: 0.1 µM, SEM, n = 5
T2 sequence (Q96D96 1-273 F150A): T1 sequence (Q96D96 1-273) with F150A

Hv1 F156A = target: T3, Hv1 F156A (Homo sapiens, UniProt Q96D96, F156A); assay: Inside-out patch time course of inhibition, mutant channel; type: cell-based; details: 50 µM
T3 sequence (Q96D96 1-273 F156A): T1 sequence (Q96D96 1-273) with F156A
In short: (§1)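 Xenopus oocytes injected with mutant-channel mRNA 1–3 d earlier, kept at 18°C in ND96. Inside-out patches at 22 ± 1°C in symmetric Mes/TEA solutions, pH 6.0. Held at −40 mV and pulsed to +120 mV at relative depolarization time 0.2 (3 s/15 s). 50 µM perfused into bath. End-pulse current leak- and rundown-corrected. Decay fitted double-exponentially (τfast, τslow, cfast, cslow); washout recovery single-exponentially (τoff).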

Hv1 K157Q = target: T4, Hv1 K157Q (Homo sapiens, UniProt Q96D96, K157Q); assay: as above; type: cell-based; details: 50 µM
T4 sequence (Q96D96 1-273 K157Q): T1 sequence (Q96D96 1-273) with K157Q
In short: as §1

Hv1 D174E = target: T5, Hv1 D174E (Homo sapiens, UniProt Q96D96, D174E); assay: as above; type: cell-based
T5 sequence (Q96D96 1-273 D174E): T1 sequence (Q96D96 1-273) with D174E
In short: as §1

Hv1 W207Y = target: T6, Hv1 W207Y (Homo sapiens, UniProt Q96D96, W207Y); assay: as above; type: cell-based; details: 50 µM
T6 sequence (Q96D96 1-273 W207Y): T1 sequence (Q96D96 1-273) with W207Y
In short: as §1

Hv1 R208K = target: T7, Hv1 R208K (Homo sapiens, UniProt Q96D96, R208K); assay: as above; type: cell-based; details: 50 µM; fast component not resolved from slow component
T7 sequence (Q96D96 1-273 R208K): T1 sequence (Q96D96 1-273) with R208K
In short: as §1

Hv1 WT [2] = target: T1, Hv1 WT; assay: Kinetic simulation of HIF-mediated inhibition, four-state model S; details: room temperature, closed VSD
[3] = 50 μM, double-exponential fit, RDT 0.1-0.5

Cc1[nH]c(N)nc1CCC(=O)c1cc(F)cc(F)c1 [HIF, 3-(2-amino-5-methyl-1H-imidazol-4-yl)-1-(3,5-difluorophenyl)propan-1-one]
relative contribution of the slow component, cslow / (cfast + cslow) (Hv1 WT [1]; 50 μM, RDT = 0.2): 0.51
τfast, time constant of fast component of inhibition (Hv1 WT [1]; [3]): < 5 s
τslow, time constant of slow component of inhibition (Hv1 WT [1]; [3]): > 40 s
τslow, RDTon = 0.1/τslow, RDTon = 0.5 (Hv1 WT [1]; 50 μM, experimental): 1.15 ± 0.20
τoff, recovery from inhibition (Hv1 WT [1]; after 50 µM, RDT = 0.2): 94 ± 7 s
τoff, time constant of recovery from inhibition (Hv1 WT [1]; after 50 μM, single-exponential fit, RDT 0.1-0.5): ≥ 80 s
ratio between the peak current and the current at the end of the depolarization step in the presence of the inhibitor (Hv1 F150A): 2.5 ± 0.5
effect of mutation on inhibition (Hv1 F156A): did not result in any significant change
reduction of the extent of inhibition vs WT (Hv1 K157Q): 46%
τslow (Hv1 K157Q): > 200 s
reduction of the extent of inhibition vs WT (Hv1 D174E; 50 µM): 35%
τslow (Hv1 D174E; 50 µM, too slow to be accurately quantified): > 200 s
τoff, recovery from inhibition (Hv1 D174E; after 50 µM, RDT = 0.2): 37 ± 6 s
reduction of the extent of inhibition vs WT (Hv1 W207Y): 38%
τslow (Hv1 W207Y): > 200 s
extent of inhibition compared with WT (Hv1 R208K): slightly increased
energy barriers to cross in and out of site 2 (Hv1 WT [2]): ~20 kcal/mol
